# Test results: ChEMBL document CHEMBL1154610, “Discovery and preclinical evaluation of [4-[[1-(3-fluorophenyl)methyl]-1H-indazol-5-ylamino]-5-methylpyrrolo[2,1-f][1,2,4]triazin-6-yl]carbamic acid, (3S)-3-morpholinylmethyl ester (BMS-599626), a selective and orally efficacious inhibitor of human epidermal growth factor receptor 1 and 2 kinases” (J Med Chem, 2009)
# Calls of active or inactive are those of the source. The calls are words filed in the database; no cut-off is given here.
# How the values were obtained:
# [1] = target: Epidermal growth factor receptor (Homo sapiens, UniProt P00533); assay: Inhibition of human recombinant HER1 expressed in Sf9 cells by liquid scintillation counting
# Sequence of Epidermal growth factor receptor (P00533 whole entry): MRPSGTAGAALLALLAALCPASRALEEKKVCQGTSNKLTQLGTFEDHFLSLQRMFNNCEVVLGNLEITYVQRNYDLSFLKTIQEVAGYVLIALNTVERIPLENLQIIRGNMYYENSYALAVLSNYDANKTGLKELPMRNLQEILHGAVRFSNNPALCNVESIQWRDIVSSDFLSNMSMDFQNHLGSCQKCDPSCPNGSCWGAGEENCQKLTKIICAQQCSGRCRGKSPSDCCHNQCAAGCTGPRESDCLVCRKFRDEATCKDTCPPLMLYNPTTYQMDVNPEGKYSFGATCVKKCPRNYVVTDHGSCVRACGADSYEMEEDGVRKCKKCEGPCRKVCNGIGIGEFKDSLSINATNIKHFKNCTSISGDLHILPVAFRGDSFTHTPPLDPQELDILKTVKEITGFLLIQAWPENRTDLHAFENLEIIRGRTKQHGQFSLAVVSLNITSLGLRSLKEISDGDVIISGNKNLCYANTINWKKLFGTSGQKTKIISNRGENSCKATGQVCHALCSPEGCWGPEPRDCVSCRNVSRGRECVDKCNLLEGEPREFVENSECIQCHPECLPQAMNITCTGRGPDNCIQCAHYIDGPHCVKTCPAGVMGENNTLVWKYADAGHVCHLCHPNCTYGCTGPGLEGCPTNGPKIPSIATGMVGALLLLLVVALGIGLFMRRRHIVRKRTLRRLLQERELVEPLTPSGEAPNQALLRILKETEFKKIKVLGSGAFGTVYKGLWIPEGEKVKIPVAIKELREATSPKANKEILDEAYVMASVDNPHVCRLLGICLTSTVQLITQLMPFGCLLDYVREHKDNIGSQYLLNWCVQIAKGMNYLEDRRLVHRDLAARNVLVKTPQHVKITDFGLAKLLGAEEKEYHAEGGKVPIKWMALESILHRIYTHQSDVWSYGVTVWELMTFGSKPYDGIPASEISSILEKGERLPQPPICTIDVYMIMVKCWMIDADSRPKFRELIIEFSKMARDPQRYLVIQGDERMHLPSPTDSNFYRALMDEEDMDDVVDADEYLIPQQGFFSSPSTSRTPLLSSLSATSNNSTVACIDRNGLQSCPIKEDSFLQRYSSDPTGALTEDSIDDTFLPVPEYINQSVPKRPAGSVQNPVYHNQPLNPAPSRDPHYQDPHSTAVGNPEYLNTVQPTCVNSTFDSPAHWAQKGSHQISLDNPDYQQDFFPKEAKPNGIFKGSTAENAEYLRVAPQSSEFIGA
# [2] = Antiproliferative activity against mouse SAL2 cells after 72 hrs by MTT assay; format: functional, cell-based; conditions: SAL2, 72 h
# [3] = Intrinsic permeability in human Caco-2 cells; format: ADME, cell-based; conditions: read-out: permeability
# [4] = Cmax in mouse at 120 mg/kg, po; format: ADME, organism-based; parameters: dose 120 mg/kg, route oral; conditions: in vivo
# [5] = Tmax in mouse at 120 mg/kg, po; format: ADME, organism-based; parameters: dose 120 mg/kg, route oral; conditions: in vivo
# Outline: (§1)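 Mouse PK, average of three animals. Solution formulation in PG/Tween80/water (40:10:50), given orally at 120 mg/kg or iv at 25 mg/kg. Tmax taken from the oral arm; Vss taken from the iv arm.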
# [6] = Clearance in mouse at 25 mg/kg, iv; format: ADME, organism-based; parameters: dose 25 mg/kg, route intravenous; conditions: in vivo
# [7] = Volume of distribution at steady state in mouse at 25 mg/kg, iv; format: ADME, organism-based; parameters: dose 25 mg/kg, route intravenous; conditions: in vivo, read-out: Vdss; outline: as §1
# [8] = Cmax in rat at 10 mg/kg, po; format: ADME, organism-based; parameters: dose 10 mg/kg, route oral; conditions: in vivo
# [9] = Half life in rat plasma at 10 mg/kg, po; format: ADME, organism-based; parameters: dose 10 mg/kg, route oral
# [10] = Mean residence time in rat at 2.5 mg/kg, iv; format: ADME, organism-based; parameters: dose 2.5 mg/kg, route intravenous; conditions: in vivo
# [11] = Clearance in rat at 2.5 mg/kg, iv; format: ADME, organism-based; parameters: dose 2.5 mg/kg, route intravenous; conditions: in vivo
# [12] = Volume of distribution at steady state in rat at 2.5 mg/kg, iv; format: ADME, organism-based; parameters: dose 2.5 mg/kg, route intravenous; conditions: in vivo, read-out: Vdss
# Outline: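 Rat PK, average of three animals. Solution formulation in PEG400/Tween80/water (50:0.1:50), given orally at 10 mg/kg or iv at 2.5 mg/kg. Tmax comes from oral dosing; Vss comes from iv dosing.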
# [13] = Cmax in dog at 25 mg/kg, po; format: ADME, organism-based, Canis lupus familiaris; parameters: dose 25 mg/kg, route oral; conditions: in vivo
# [14] = Tmax in dog at 25 mg/kg, po; format: ADME, organism-based, Canis lupus familiaris; parameters: dose 25 mg/kg, route oral; conditions: in vivo
# Outline: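 Dog PK, average of two animals. Compound dosed as a PEG400/Tween80/water (50:0.1:50) solution, orally at 25 mg/kg and iv at 1.5 mg/kg. Oral data give Tmax; iv data give Vss.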
# [15] = Half life in dog plasma at 25 mg/kg, po; format: ADME, organism-based, Canis lupus familiaris; parameters: dose 25 mg/kg, route oral
# [16] = Clearance in dog at 1.5 mg/kg, iv; format: ADME, organism-based, Canis lupus familiaris; parameters: dose 1.5 mg/kg, route intravenous; conditions: in vivo
# [17] = Tmax in cynomolgus monkey at 5 mg/kg, po; format: ADME, organism-based, Macaca fascicularis; parameters: dose 5 mg/kg, route oral; conditions: in vivo
# Outline: (§2)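 Monkey PK, mean of two animals. Compound given as a solution in PEG400/Tween80/water (50:0.1:50), 5 mg/kg both orally and iv. Tmax from the oral route; steady-state volume of distribution from the iv route.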
# [18] = AUC (0 to 24 hrs) in cynomolgus monkey at 5 mg/kg, po; format: ADME, organism-based, Macaca fascicularis; parameters: time < 24 hr, dose 5 mg/kg, route oral; conditions: plasma
# Outline: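 Monkeys were dosed orally at 5 mg/kg as a solution in PEG400/Tween80/water (50:0.1:50).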
# [19] = Half life in cynomolgus monkey plasma at 5 mg/kg, po; format: ADME, organism-based, Macaca fascicularis; parameters: dose 5 mg/kg, route oral
# [20] = Volume of distribution at steady state in cynomolgus monkey at 5 mg/kg, iv; format: ADME, organism-based, Macaca fascicularis; parameters: dose 5 mg/kg, route intravenous; conditions: in vivo, read-out: Vdss; outline: as §2
# [21] = Oral bioavailability in cynomolgus monkey at 5 mg/kg; format: ADME, organism-based, Macaca fascicularis; conditions: in vivo
# NCI-N87 = assay: Antitumor activity against human NCI-N87 cells xenografted in athymic mouse at 60 mg/kg, po qd for 21 days; format: functional; conditions: NCI-N87, 504 h, read-out: TGI
# Outline: (§3)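 Xenograft-bearing mice dosed orally once daily in propylene glycol/Tween80/water (40:10:50). TGI taken as percent tumor growth inhibition during treatment; significance from mean tumor weight at end of treatment; body weight loss and morbidity monitored.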
# Cytochrome P450 1A2 = target: T1, Cytochrome P450 1A2 (Homo sapiens, UniProt P05177); assay: Inhibition of human CYP1A2; format: ADME
# T1 sequence (P05177 whole entry): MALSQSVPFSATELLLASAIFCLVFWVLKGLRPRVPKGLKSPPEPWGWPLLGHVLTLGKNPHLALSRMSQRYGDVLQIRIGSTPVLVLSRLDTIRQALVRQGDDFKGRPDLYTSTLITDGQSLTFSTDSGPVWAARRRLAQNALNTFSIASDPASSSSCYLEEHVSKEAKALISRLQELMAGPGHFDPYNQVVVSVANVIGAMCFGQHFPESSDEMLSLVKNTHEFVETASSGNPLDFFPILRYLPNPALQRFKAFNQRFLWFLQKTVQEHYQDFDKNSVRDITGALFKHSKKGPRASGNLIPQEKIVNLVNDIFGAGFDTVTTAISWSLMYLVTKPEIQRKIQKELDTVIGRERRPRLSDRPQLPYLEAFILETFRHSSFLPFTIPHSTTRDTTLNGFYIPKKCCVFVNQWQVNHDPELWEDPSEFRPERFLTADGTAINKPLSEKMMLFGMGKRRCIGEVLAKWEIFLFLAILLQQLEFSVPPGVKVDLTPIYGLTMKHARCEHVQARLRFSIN
# Cytochrome P450 2C19 = Cytochrome P450 2C19 (Homo sapiens, UniProt P33261); assay: Inhibition of human CYP2C19; format: ADME
# Sequence of Cytochrome P450 2C19 (P33261 whole entry): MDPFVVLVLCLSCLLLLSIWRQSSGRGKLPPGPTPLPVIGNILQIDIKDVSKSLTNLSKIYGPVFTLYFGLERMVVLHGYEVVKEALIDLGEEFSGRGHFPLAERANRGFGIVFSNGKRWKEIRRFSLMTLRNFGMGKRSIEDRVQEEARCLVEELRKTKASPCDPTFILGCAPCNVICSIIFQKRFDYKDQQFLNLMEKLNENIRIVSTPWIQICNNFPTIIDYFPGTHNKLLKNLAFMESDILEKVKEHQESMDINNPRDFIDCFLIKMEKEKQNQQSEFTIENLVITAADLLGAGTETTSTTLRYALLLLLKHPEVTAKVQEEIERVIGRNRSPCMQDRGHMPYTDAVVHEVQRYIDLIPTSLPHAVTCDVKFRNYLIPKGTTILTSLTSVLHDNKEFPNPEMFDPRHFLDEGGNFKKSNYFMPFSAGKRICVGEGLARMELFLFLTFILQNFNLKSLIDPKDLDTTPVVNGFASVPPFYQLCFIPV
# [22] = Protein binding in mouse plasma at 10 uM by equilibrium dialysis; format: ADME, cell-free; conditions: read-out: PPB (converted)
# [23] = Protein binding in rat plasma at 10 uM by equilibrium dialysis; format: ADME, cell-free; conditions: read-out: PPB (converted)
# [24] = target: Epidermal growth factor receptor and ErbB2 (HER1 and HER2) (Homo sapiens) (UniProt P04626+P00533); assay: Inhibition of epidermal growth factor-induced HER1/HER2 heterodimer formation in human AU565 cells at 1 uM by immunoprecipitation; format: cell-based
# L2987 = assay: Antitumor activity against human L2987 cells xenografted in athymic mouse at 30 mg/kg, po qd for 14 days; format: functional; conditions: L2987, 336 h, read-out: TGI; outline: as §3
structure (smiles),measurement,setting,value
Cc1c(NC(=O)OC[C@@H]2COCCN2)cn2ncnc(Nc3ccc4c(cnn4Cc4cccc(F)c4)c3)c12 [AC-480],IC50,[1],32 nM
same,IC50,[2],240 nM
same,Papp,[3],21.4 ×10⁻⁶ cm/s
same,Cmax,[4],18000 nM
same,Tmax,[5],1 h
same,clearance,[6],21.3 mL/min/kg
same,Vd,[7],4.7 L/kg
same,Cmax,[8],600 nM
same,half-life,[9],2.8 h
same,MRT,[10],2.8 h
same,clearance,[11],41.6 mL/min/kg
same,Vd,[12],5.7 L/kg
same,Cmax,[13],1200 nM
same,Tmax,[14],2.3 h
same,half-life,[15],7.2 h
same,clearance,[16],24.8 mL/min/kg
same,Tmax,[17],1.5 h
same,AUC(0-t) at 24 h,[18],3.6 µM·h
same,half-life,[19],5.7 h
same,Vd,[20],4 L/kg
same,bioavailability,[21],31%
same,inhibition in vivo at 60 mg/kg,NCI-N87,39%
same,IC50,Cytochrome P450 1A2,> 40000 nM
same,IC50,Cytochrome P450 2C19,10000 nM
same,fraction unbound at 10 µM,[22],0.017
same,fraction unbound at 10 µM,[23],0.029
same,inhibition,[24],Active
same,inhibition in vivo at 30 mg/kg,L2987,< 50%
